This note sets out measurements from ChEMBL document CHEMBL1671809, “Discovery of phosphoric acid mono-{2-[(E/Z)-4-(3,3-dimethyl-butyrylamino)-3,5-difluoro-benzoylimino]-thiazol-3-ylmethyl} ester (Lu AA47070): a phosphonooxymethylene prodrug of a potent and selective hA(2A) receptor antagonist” (J Med Chem, 2011).

Structures are written as SMILES. Bounds are passed on as bounds.

Series [1] deals with T1, Adenosine receptor A3 (Homo sapiens, UniProt P0DMS8).
T1 sequence (P0DMS8 whole entry): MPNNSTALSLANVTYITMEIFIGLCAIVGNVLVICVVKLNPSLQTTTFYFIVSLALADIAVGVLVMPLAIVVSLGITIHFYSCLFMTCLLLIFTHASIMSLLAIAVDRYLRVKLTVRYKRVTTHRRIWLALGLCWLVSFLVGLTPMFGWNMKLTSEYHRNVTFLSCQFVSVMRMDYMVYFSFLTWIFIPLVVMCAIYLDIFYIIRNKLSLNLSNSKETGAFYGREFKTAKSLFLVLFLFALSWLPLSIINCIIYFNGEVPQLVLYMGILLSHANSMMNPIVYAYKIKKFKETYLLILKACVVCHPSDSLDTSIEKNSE
Kind of series: Displacement of [3H]-AB-MECA from human recombinant adenosine A3 receptor expressed in CHO-K1 cells after 60 mins. It counts as cell-based.

The nature of series [2]: Primary phase half life in Sprague-Dawley rat at 0.5 mg/kg, iv and 1 mg/kg, po. It counts as ADME, organism-based. Particulars: in vivo. A digest of the protocol:
(§1)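 Awake Sprague-Dawley rats carrying a carotid catheter were dosed with 0.5 mg/kg iv or 1 mg/kg po in aqueous 25% cremophore, n = 3 per route. Ten 100 μL blood samples were collected automatically over 20 h. Plasma was assayed by HTLC-MS/MS. Parameters came from a two-compartment model with first-order absorption (po) and elimination.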

The target of series [3] is T2, Adenosine receptor A3 (Homo sapiens) (UniProt P0DMS8).
T2 sequence (whole entry): T1 sequence (P0DMS8 whole entry)
Kind of series: Displacement of [3H]-AB-MECA from human recombinant adenosine A3 receptor expressed in CHO-K1 cells at 10 uM after 60 mins. It counts as cell-based. In general terms: Loss of bound radioactivity is the signal in a displacement assay; it reports binding, not function.

Series [4] has as its system Hepatocyte. Kind of series: Intrinsic clearance in rat hepatocytes at 0.2 uM after 60 mins. It counts as ADME, cell-based, Liver. Particulars: 1 h. A digest of the protocol: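 Pooled cryopreserved hepatocytes: human (three donors), male Sprague-Dawley rat (two donors), male beagle dog (two donors). Cells at 10^6/mL in DMEM with 5 mM HEPES, 37 C, 15 min preincubation; compound at 0.2 μM. Samples at 0-60 min, depletion by LC-MS/MS. t1/2 scaled to CLint with 120 (human, rat) or 240 (dog) million cells/g liver. n = 1.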

In series [5] the target is T3, Adenosine receptor A1 (Homo sapiens, UniProt P30542).
T3 sequence (P30542 whole entry): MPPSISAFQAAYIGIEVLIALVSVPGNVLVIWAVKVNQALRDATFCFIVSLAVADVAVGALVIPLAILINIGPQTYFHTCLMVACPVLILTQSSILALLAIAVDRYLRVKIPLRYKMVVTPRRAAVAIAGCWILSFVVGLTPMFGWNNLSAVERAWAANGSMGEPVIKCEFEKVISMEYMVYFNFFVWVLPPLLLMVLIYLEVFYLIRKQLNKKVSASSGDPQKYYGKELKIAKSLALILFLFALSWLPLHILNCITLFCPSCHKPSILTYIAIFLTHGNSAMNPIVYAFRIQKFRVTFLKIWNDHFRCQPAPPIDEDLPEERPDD
Kind of series: Displacement of [3H]-DPCPX from human adenosine A1 receptor expressed in CHO cells after 30 mins by scintillation counting. It counts as cell-based. A digest of the protocol:
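CHO-hA1 membranes at 10.8 μg protein/well, pretreated with adenosine deaminase (2 U/mL, 30 min, 37 C), were incubated with 1 nM [3H]-DPCPX in 50 mM Tris/HCl pH 7.4 for 30 min at 25 C across 10 compound concentrations. Filtration on PEI-soaked GF/B, scintillation counting. Nonspecific binding by CGS15943. Ki by Cheng-Prusoff. Means of ≥2 determinations.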

Series [6] in a line: Apparent permeability from basolateral to apical side in human Caco2 cells at 1 uM after 21 to 28 days. It counts as ADME, cell-based. Particulars: caco-2. A digest of the protocol: (§2)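 Caco-2 cells grown 21-28 days on permeable filters. A 2 mM DMSO stock was diluted into Hanks-HEPES pH 7.4. Dosing solution went into the apical (A-B) or basolateral (B-A) chamber, and the opposite chamber was sampled over 240 min with buffer replacement. Efflux ratio = Papp,B-A/Papp,A-B. Mean ± SD, n = 3.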
A general note: Caco-2 monolayers are a common model of the intestinal barrier.

A short description of series [7]: Ratio of drug level whole brain to plasma in abcb1a-deficient mouse at 1 mg/kg, po after 50 mins.
The target of series [8] is Cytochrome P450 2C19 (Homo sapiens, UniProt P33261). Kind of series: Inhibition of recombinant CYP2C19 after 45 mins. Format: ADME. A digest of the protocol: (§3)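 Recombinant CYP supersomes incubated in phosphate buffer with eight compound concentrations (40-0.02 μM) and fluorogenic substrates. CYP1A2: 7-ethoxy-3-cyanocoumarin 10 μM, 28 min. CYP2C19: same substrate 50 μM, 45 min. CYP2D6: AMMC 3 μM, 45 min. CYP3A4: resorufin benzyl ether 100 μM, 30 min. Fluorescent metabolite read; IC50 relative to uninhibited controls.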
Chain of Cytochrome P450 2C19 (P33261 whole entry): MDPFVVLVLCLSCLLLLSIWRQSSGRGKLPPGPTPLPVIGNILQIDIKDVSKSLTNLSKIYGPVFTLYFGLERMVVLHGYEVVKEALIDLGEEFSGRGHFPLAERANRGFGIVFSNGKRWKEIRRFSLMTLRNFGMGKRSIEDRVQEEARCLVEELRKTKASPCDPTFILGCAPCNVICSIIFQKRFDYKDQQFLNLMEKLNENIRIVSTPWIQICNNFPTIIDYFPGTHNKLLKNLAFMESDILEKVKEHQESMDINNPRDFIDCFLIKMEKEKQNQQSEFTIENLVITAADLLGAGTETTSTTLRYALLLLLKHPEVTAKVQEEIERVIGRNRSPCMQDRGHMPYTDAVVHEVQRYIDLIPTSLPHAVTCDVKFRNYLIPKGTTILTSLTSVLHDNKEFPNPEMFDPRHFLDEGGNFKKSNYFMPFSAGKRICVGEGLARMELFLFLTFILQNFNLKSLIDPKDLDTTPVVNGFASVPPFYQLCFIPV

Series [9] is described as follows: Apparent permeability from apical to basolateral side in human Caco2 cells at 1 uM after 21 to 28 days. Format: ADME, cell-based. Particulars: caco-2. A digest of the protocol:
as §2

A short description of series [10]: Plasma clearance in Sprague-Dawley rat at 0.5 mg/kg, iv and 1 mg/kg, po. It counts as ADME, organism-based. The method in brief:
as §1

Series [11] in a line: Terminal half life in Sprague-Dawley rat at 0.5 mg/kg, iv and 1 mg/kg, po. It counts as ADME, organism-based. Particulars: in vivo. The method in brief: as §1
The species entered for series [12] is Homo sapiens. Kind of series: Selectivity ratio of Ki for human adenosine A1 receptor to Ki for human adenosine A2A receptor.
Series [13] can be described thus: Oral bioavailability in Sprague-Dawley rat at 1 mg/kg. Format: ADME, organism-based. Particulars: in vivo. The method in brief:
as §1

Series [14] addresses T4, Cytochrome P450 1A2 (Homo sapiens, UniProt P05177).
T4 sequence (P05177 whole entry): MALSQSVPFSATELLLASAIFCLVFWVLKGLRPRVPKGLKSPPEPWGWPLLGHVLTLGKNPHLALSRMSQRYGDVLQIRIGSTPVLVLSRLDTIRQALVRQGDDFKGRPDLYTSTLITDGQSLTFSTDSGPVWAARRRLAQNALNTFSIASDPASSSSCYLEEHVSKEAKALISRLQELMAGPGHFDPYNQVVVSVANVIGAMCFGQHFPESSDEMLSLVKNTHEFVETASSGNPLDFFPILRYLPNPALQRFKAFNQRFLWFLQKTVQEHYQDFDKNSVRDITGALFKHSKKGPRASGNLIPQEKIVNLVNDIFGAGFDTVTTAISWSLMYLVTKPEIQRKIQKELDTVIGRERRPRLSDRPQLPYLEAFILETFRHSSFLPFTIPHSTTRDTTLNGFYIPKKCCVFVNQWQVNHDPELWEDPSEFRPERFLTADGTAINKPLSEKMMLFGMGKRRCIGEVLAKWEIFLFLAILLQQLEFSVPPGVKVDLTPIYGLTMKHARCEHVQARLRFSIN
The experiment in a line: Inhibition of recombinant CYP1A2 after 28 mins. It counts as ADME. A digest of the protocol: as §3

Series [15] concerns Mus musculus. The experiment in a line: Reversal of haloperidol-induced hypolocomotion in po dosed NMRI mouse administered 30 mins before haloperidol challenge measured for 20 mins. Format: functional. The method in brief:
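Male NMRI mice (n = 8/group) were given compound po in 25% cremophor/saline, then haloperidol 0.63 mg/kg sc 30 min later. After 15 min they went into photocell activity boxes, and locomotion was recorded for 20 min. ED50 by sigmoidal fit with top 100 and bottom 0.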

The nature of series [16]: Protein binding in human serum at 1 uM after 60 mins by LC/MS-MS. It counts as ADME, cell-free. Particulars: read-out: PPB (converted).
A short description of series [17]: Protein binding in rat serum at 1 uM after 60 mins by LC/MS-MS. Particulars: read-out: PPB (converted). It counts as ADME, cell-free.

By Ki is commonly meant the equilibrium dissociation constant of an inhibitor or competing ligand from its target. As usually defined, the half-life is the time in which the quantity being followed falls by half. As a reminder, the inhibition is the change of the read-out against control, counted positive when it falls. A word on the Papp B→A: it is the apparent permeability from the basolateral to the apical side of a cell layer. As a reminder, the Kp is tissue or fluid exposure divided by exposure in the circulation. The IC50 is the concentration needed to halve the response being measured. A word on the Papp A→B: it is the apparent permeability from the apical to the basolateral side of a cell layer. By bioavailability is commonly meant the share of a dose that reaches the circulation, judged against a reference dose that is usually intravenous. Read a high bioavailability as good availability. What is called ED50 is the midpoint of the dose-response relation. Regarding `CC(C)(C)CC(=O)Nc1c(F)cc(C(=O)Nc2nccs2)cc1F`, the Ki in [1] was more than 10 µM; in series [5] it was 0.41 µM. Besides, the half-life is 1.2 h in [2] and 7.8 h in series [11]. In series [3], the inhibition worked out at 36%. This compound came in with a CL in series [4] of 12 mL/min. Further, in [6], the Papp B→A at 1 µM came to 67 ×10⁻⁶ cm/s. The Kp at 50 min in [7] was 0.8. Besides, the IC50 in series [8] and in series [14] was more than 40 µM throughout. In series [9], the Papp A→B at 1 µM was 88 ×10⁻⁶ cm/s. This compound also gave a clearance in series [10] of 5 mL/min/kg. Moreover, the Ratio Ki in series [12] is 69. In [13], this compound came in with a bioavailability of 88%. The Activity result in series [15] is “Dose-dependent effect”. Further, the ED50 in [15] stood at 0.5 mg/kg. Moreover, the results for the fraction unbound at 1 h, 1 µM in [16] and in [17] were 0.15 and 0.03, respectively.
